Data as given in ChEMBL document CHEMBL2046408, “Design, synthesis and antimicrobial activities of nitroimidazole derivatives containing 1,3,4-oxadiazole scaffold as FabH inhibitors” (Bioorg Med Chem, 2012).
Converted amounts (≈) assume the structure as drawn.

Key:
Bacillus subtilis = experiment: Antibacterial activity against Bacillus subtilis ATCC 530 after 24 hrs by MTT assay; assay type: functional; conditions: ATCC 530, 24 h
Outline: (§1)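 Seeded broth in nutrient broth from 24 h bacterial cultures on nutrient agar at 37 °C. Suspension adjusted with sterile saline to 1 × 10⁴–10⁵ CFU. Compounds and reference drugs twofold serially diluted to 100, 50, 25, 12.5, 6.25 … µg/mL. MIC determined by MTT method.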

Staphylococcus aureus = experiment: Antibacterial activity against Staphylococcus aureus ATCC 25923 after 24 hrs by MTT assay; assay type: functional; conditions: ATCC 25923, 24 h; outline: as §1
Pseudomonas aeruginosa = experiment: Antibacterial activity against Pseudomonas aeruginosa ATCC 27853 after 24 hrs by MTT assay; assay type: functional; conditions: ATCC 27853, 24 h; outline: as §1
Escherichia coli = experiment: Antibacterial activity against Escherichia coli ATCC 25922/35128 after 24 hrs by MTT assay; assay type: functional; conditions: ATCC 25922/35128, 24 h; outline: as §1
[1] = Toxicity in RBC assessed as hemolysis; assay type: cell-based; conditions: erythrocyte
[2] = inhibition of Escherichia coli FabH expressed in Escherichia coli BL21 (DE3) cells assessed as [3H]acetyl-CoA after 25 mins by liquid scintillation counting
[3] = inhibition of Escherichia coli FabH expressed in Escherichia coli BL21 (DE3) cells assessed as [3H]acetyl-CoA after 5 mins by liquid scintillation counting; conditions: in the assay text read “after 25 mins” for “after 5 mins”
Outline: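 His-tagged E. coli FabH was expressed in kanamycin-selected culture in LB at 37 °C, induced with 0.5 mM IPTG for 4 h, then Ni–NTA purified. Reactions were run in 20 mM sodium phosphate, pH 7.0, with holo-ACP. They were stopped with ice-cold 50% TCA, the protein was pelleted, and ³H incorporation into product was read by liquid scintillation. Inhibitors were added from DMSO stock, final DMSO ≤2%.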

Row | Compound | MIC (Bacillus subtilis) [µg/mL] | MIC (Staphylococcus aureus) [µg/mL] | MIC (Pseudomonas aeruginosa) [µg/mL] | MIC (Escherichia coli) [µg/mL] | IC50 [2] [µM] | IC50 [3] [µM] | LC30 [1] [µg/mL]
1 | Cc1ncc([N+](=O)[O-])n1Cc1nnc(Cc2ccc(F)cc2)o1 | 50 (≈ 158 µM) | 25 (≈ 78.8 µM) | 12.5 (≈ 39.4 µM) | 25 (≈ 78.8 µM) |  |  | 
2 | NC[C@H]1O[C@H](O[C@H]2[C@H](O)[C@@H](O[C@H]3O[C@H](CO)[C@@H](O)[C@H](N)[C@H]3O)[C@H](N)C[C@@H]2N)[C@H](O)[C@@H](O)[C@@H]1O [KANAMYCIN] | 1.56 (≈ 3.22 µM) | 1.56 (≈ 3.22 µM) | 3.13 (≈ 6.46 µM) | 3.13 (≈ 6.46 µM) |  |  | 
3 | Cc1ncc([N+](=O)[O-])n1Cc1nnc(Cc2ccc(Br)cc2)o1 | 50 (≈ 132 µM) | 50 (≈ 132 µM) | 25 (≈ 66.1 µM) | 50 (≈ 132 µM) |  |  | 
4 | Cc1ncc([N+](=O)[O-])n1Cc1nnc(Cc2cccc(Br)c2)o1 | 25 (≈ 66.1 µM) | 50 (≈ 132 µM) | 6.25 (≈ 16.5 µM) | 25 (≈ 66.1 µM) |  |  | 
5 | Cc1ncc([N+](=O)[O-])n1Cc1nnc(-c2cccc(F)c2)o1 | > 100 | > 100 | > 100 | > 100 |  |  | 
6 | Cc1ncc([N+](=O)[O-])n1Cc1nnc(Cc2cccc(F)c2)o1 | > 100 | > 100 | > 100 | > 100 |  |  | 
7 | Cc1ncc([N+](=O)[O-])n1Cc1nnc(Cc2ccc(Cl)cc2)o1 | 50 (≈ 150 µM) | 25 (≈ 74.9 µM) | 12.5 (≈ 37.5 µM) | 50 (≈ 150 µM) |  |  | 
8 | Cc1ncc([N+](=O)[O-])n1Cc1nnc(Cc2ccc([N+](=O)[O-])cc2)o1 | 25 (≈ 72.6 µM) | 50 (≈ 145 µM) | 25 (≈ 72.6 µM) | 25 (≈ 72.6 µM) |  |  | 
9 | Cc1ccccc1Cc1nnc(Cn2c([N+](=O)[O-])cnc2C)o1 | 50 (≈ 160 µM) | 25 (≈ 79.8 µM) | 25 (≈ 79.8 µM) | 12.5 (≈ 39.9 µM) |  |  | 
10 | Cc1ncc([N+](=O)[O-])n1Cc1nnc(-c2ccc([N+](=O)[O-])cc2)o1 | 25 (≈ 75.7 µM) | 25 (≈ 75.7 µM) | 12.5 (≈ 37.8 µM) | 12.5 (≈ 37.8 µM) | 40.5 |  | > 10000

The remaining compounds from weak to strong by MIC (Bacillus subtilis), led by results:

Row | MIC (Bacillus subtilis) [µg/mL] | MIC (Staphylococcus aureus) [µg/mL] | MIC (Pseudomonas aeruginosa) [µg/mL] | MIC (Escherichia coli) [µg/mL] | IC50 [2] [µM] | IC50 [3] [µM] | Compound | LC30 [1] [µg/mL]
11 | 25 (≈ 75.9 µM) | 25 (≈ 75.9 µM) | 12.5 (≈ 38 µM) | 50 (≈ 152 µM) |  |  | COc1ccccc1Cc1nnc(Cn2c([N+](=O)[O-])cnc2C)o1 | 
12 | 25 (≈ 75.9 µM) | 50 (≈ 152 µM) | 12.5 (≈ 38 µM) | 25 (≈ 75.9 µM) |  |  | COc1cccc(Cc2nnc(Cn3c([N+](=O)[O-])cnc3C)o2)c1 | 
13 | 12.5 (≈ 34.3 µM) | 50 (≈ 137 µM) | 25 (≈ 68.7 µM) | 25 (≈ 68.7 µM) |  | 43.8 | Cc1ncc([N+](=O)[O-])n1Cc1nnc(-c2ccc(Br)cc2)o1 | > 10000
14 | 12.5 (≈ 41.2 µM) | 25 (≈ 82.4 µM) | 25 (≈ 82.4 µM) | 12.5 (≈ 41.2 µM) |  | 18.6 | Cc1ncc([N+](=O)[O-])n1Cc1nnc(-c2ccc(F)cc2)o1 | > 10000
15 | 12.5 (≈ 39.1 µM) | 25 (≈ 78.2 µM) | 12.5 (≈ 39.1 µM) | 12.5 (≈ 39.1 µM) |  | 28.3 | Cc1ncc([N+](=O)[O-])n1Cc1nnc(-c2ccc(Cl)cc2)o1 | > 10000
16 | 6.25 (≈ 19.8 µM) | 12.5 (≈ 39.6 µM) | 12.5 (≈ 39.6 µM) | 12.5 (≈ 39.6 µM) |  | 9.4 | COc1cccc(-c2nnc(Cn3c([N+](=O)[O-])cnc3C)o2)c1 | > 10000
17 | 6.25 (≈ 17.2 µM) | 25 (≈ 68.7 µM) | 25 (≈ 68.7 µM) | 6.25 (≈ 17.2 µM) |  | 16.9 | Cc1ncc([N+](=O)[O-])n1Cc1nnc(-c2cccc(Br)c2)o1 | > 10000
18 | 1.56 (≈ 5.21 µM) | 6.25 (≈ 20.9 µM) | 3.13 (≈ 10.5 µM) | 1.56 (≈ 5.21 µM) | 5.1 |  | Cc1ccccc1-c1nnc(Cn2c([N+](=O)[O-])cnc2C)o1 | > 10000
19 | 1.56 (≈ 4.95 µM) | 3.13 (≈ 9.93 µM) | 1.56 (≈ 4.95 µM) | 1.56 (≈ 4.95 µM) |  | 4.3 | COc1ccccc1-c1nnc(Cn2c([N+](=O)[O-])cnc2C)o1 | > 10000
